Structures are written as SMILES. Values after ≈ are worked out from the molar mass of the structure shown.

One experiment has as its system HepG2. Description: Cytotoxicity against human HepG2 cells. It counts as cell-based. Summed up: (§1)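 IC50 in µg/mL, taken as the mean of duplicate determinations.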
The test system of experiment [1] is A549. Nature of the experiment: Inhibition of ICAM1 induction in human A549 cells. It counts as functional, cell-based. Summed up:
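A549 cells pretreated 1 h with a range of test concentrations, then stimulated with IL-1α for 6 h. Surface ICAM-1 detected with primary and secondary antibodies plus enzyme substrate, absorbance at 415 nm. Triplicate cultures, IC50 derived.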

Experiment [2] has as its system A549. Nature of the experiment: Cytotoxicity against human A549 cells by MTT assay. The class given is cell-based. Summed up: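 A549 cells exposed to serial dilutions for 24 h. Viability (%) read by MTT and used to derive IC50. Triplicate cultures.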
Experiment [3] is described as follows: Effect on calcein accumulation in multidrug resistant human 2780 AD cells at 0.25 ug/mL relative to control. It counts as functional. Summed up: (§2)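 Calcein (formed from calcein AM by cellular esterase) accumulated in multidrug-resistant ovarian cancer 2780 AD cells. Read in the presence of 0.25, 2.5 or 25 µg/mL test compound and expressed as % of control. Means of triplicate determinations.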

The nature of experiment [4]: Effect on calcein accumulation in multidrug resistant human 2780 AD cells at 2.5 ug/mL relative to control. It counts as functional. Summed up: as §2
Experiment [5] can be described thus: Effect on calcein accumulation in multidrug resistant human 2780 AD cells at 25 ug/mL relative to control. The class given is functional. Summed up:
as §2

Experiment [6] can be described thus: Cytotoxicity against human WI38 cells. It counts as cell-based. Conditions: WI-38. An outline of the steps:
as §1

Another experiment relates to WI-38 VA13. Description: Cytotoxicity against human VA13 cells. It counts as cell-based. An outline of the steps: as §1
A short description of experiment [7]: Effect on calcein accumulation in multidrug resistant human 2780 AD cells at 0.25 ug/mL relative to verapamil. It counts as functional.
Experiment [8] can be described thus: Effect on calcein accumulation in multidrug resistant human 2780 AD cells at 2.5 ug/mL relative to verapamil. The class given is functional.
A short description of experiment [9]: Effect on calcein accumulation in multidrug resistant human 2780 AD cells at 25 ug/mL relative to verapamil. It counts as functional.

One may read the IC50 as the concentration at which inhibition is half-maximal. Regarding `CC(=O)C1=CC[C@H]2[C@@H]3C=CC4=CC(=O)CC[C@]4(C)[C@H]3C[C@@H](O)[C@]12C` [NERIDIENONE A], the IC50 with HepG2 came to 2.5 mg/L (≈ 7.66 µM); in the experiment with A549 [1] (read-out: IC50) it was 7 µM; in the experiment with A549 [2] (read-out: IC50) it was 53.1 µM; in experiment [6], 4.9 mg/L (≈ 15 µM); with WI-38 VA13, 0.68 mg/L (≈ 2.08 µM). Moreover, the Activity is 109% in experiment [3], 92% in [4] and 107% in experiment [5].
In the case of `C[C@]12C(=O)C[C@H]3[C@@H](C=CC4=CC(=O)CC[C@@]43C)[C@@H]1CC[C@@H]2[C@H](O)CO` [NERIDIENONE B], the IC50 with HepG2 is above 100 mg/L; in experiment [6] it was 73.5 mg/L (≈ 213 µM); in the experiment with WI-38 VA13, above 100 mg/L. The Activity in [3] is on record as 110%; in experiment [4], 154%; in experiment [5], 148%; in [7], 113%; in [8], 141%; in experiment [9] it was 100%.
Regarding `CC(=O)[C@]12O[C@H]1C[C@H]1[C@@H]3C=CC4=CC(=O)CC[C@]4(C)[C@H]3C[C@@H](O)[C@@]12C`, the IC50 in the experiment with HepG2 was 62.1 mg/L (≈ 181 µM); in the experiment on A549 [1], above 100 µM; in the experiment with A549 [2], above 100 µM; in [6], 51.1 mg/L (≈ 149 µM); in the experiment with WI-38 VA13 it was 73.1 mg/L (≈ 213 µM). Besides, the Activity is reported as 103% in [3], 108% in experiment [4] and 99% in experiment [5].
For the compound `C[C@]12C(=O)C[C@H]3[C@@H](C=CC4=CC(=O)CC[C@@]43C)[C@@H]1CC[C@@H]2C(=O)CO`, the figures for the IC50 (in the experiment on HepG2; in experiment [6]; in the experiment on WI-38 VA13) were 94.9 mg/L (≈ 277 µM), 48.1 mg/L (≈ 140 µM) and 87.7 mg/L (≈ 256 µM), respectively. Besides, the Activity in experiment [3] is on record as 110%; in experiment [4], 105%; in experiment [5], 140%.
With `C[C@@H](O)[C@H]1CC[C@H]2[C@@H]3C=CC4=CC(=O)CC[C@]4(C)[C@H]3CC(=O)[C@]12C`, the IC50 in the experiment with HepG2 was 49.2 mg/L (≈ 150 µM); with A549 [1] (read-out: IC50), above 300 µM; with A549 [2] (read-out: IC50), above 300 µM; in experiment [6], 66.4 mg/L (≈ 202 µM); in the experiment with WI-38 VA13, 57.4 mg/L (≈ 175 µM). The Activity in experiment [3] is listed as 116%; in [4], 127%; in [5], 138%; in [7], 120%; in [8], 117%; in experiment [9], 93%.
Turning to `COc1ccc(CCN(C)CCCC(C#N)(c2ccc(OC)c(OC)c2)C(C)C)cc1OC` (stereo not given) [VERAPAMIL], the Activity is reported as 97% in experiment [3], 109% in experiment [4] and 148% in experiment [5].
